Source: PubChem BioAssay
Shown are actives, neighbours in structure and some others; about 1.7% of the full set was active somewhere.
SR-BI uptake up = activators of SR-BI mediated DiI-HDL uptake, primary screen, ldlA[mSR-BI] CHO cells, DiI fluorescence; hit rate 0.096% among 320,000; activation, % at 12.5 µM; AID 504775, 2011; 3 h; 100 = double the neutral-control signal;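 active means mean replicate activation of at least 60% and every replicate at or above 60%; inconclusive means mean or all-replicate condition met, but not both; inactive means mean below 60% and not all replicates reaching 60%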
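Material: SR-BI-overexpressing, LDLR-lacking CHO cells; schedule: compound exposure 3 h, 37 °C; reagent: DiI-labelled HDL at 10 µg/mL final; technique: bottom-read fluorescence, 550/595 nm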
C2C12 statin = suppressors of statin myotoxicity in C2C12 myotubes, primary screen, cell-based, single point, plate reader; C2C12 myotubes + simvastatin, ATP luminescence, 48 h; scaled: DMSO 0, geranylgeraniol control 100; rescue of ATP level, % at 7.49 µM; hit rate 0.78% among 330,000; AID 602340, 2012;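 active means mean ATP rescue above about 67%, or every replicate alone reaching that limit, limit read from the data, passing the limit was not always enough; inconclusive means no clear call, values can overlap the other calls; inactive means mean under the limit and some replicate under it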;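 further: myotubes were challenged with 10 µM simvastatin during compound exposure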
SR-BI DiI inh = inhibitors of SR-BI mediated HDL lipid uptake, primary screen, ldlA[mSR-BI] cells, fluorescence, single point; Scavenger receptor class B member 1 (Mus musculus), Q61009; ldlA[mSR-BI] CHO cells, DiI-HDL uptake fluorescence, 3 h; AID 488896, 2010; inhibition, % at 12.5 µM; hit rate 0.96% among 320,000;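 active means mean replicate inhibition of at least 70% and a set share of replicates each scoring 70 or more; inconclusive means meets just one of the two criteria; inactive means fails both criteria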
Target sequence (Q61009 whole entry, looked up): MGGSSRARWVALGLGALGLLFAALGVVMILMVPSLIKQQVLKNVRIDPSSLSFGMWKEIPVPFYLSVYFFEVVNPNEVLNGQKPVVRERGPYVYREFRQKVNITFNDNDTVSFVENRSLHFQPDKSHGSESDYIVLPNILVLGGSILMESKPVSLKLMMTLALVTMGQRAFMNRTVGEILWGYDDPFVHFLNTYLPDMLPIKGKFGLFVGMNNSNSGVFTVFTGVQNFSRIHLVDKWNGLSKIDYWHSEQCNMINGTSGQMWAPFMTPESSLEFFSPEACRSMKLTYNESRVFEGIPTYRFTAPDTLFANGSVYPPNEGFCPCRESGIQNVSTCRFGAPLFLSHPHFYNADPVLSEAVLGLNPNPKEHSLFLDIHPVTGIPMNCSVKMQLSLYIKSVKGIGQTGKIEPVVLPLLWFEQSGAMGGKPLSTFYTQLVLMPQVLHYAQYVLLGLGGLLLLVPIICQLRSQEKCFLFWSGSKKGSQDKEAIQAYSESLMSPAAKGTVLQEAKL
Vif imaging = HIV Vif self-association inhibitors, primary screen, imaging, HEK293T, single point | HEK293T cells, Vif self-association by quenched fluorescence, 24 h | inhibition, % at 7.49 µM | hit rate 0.35% among 340,000 | AID 602346, 2012; in the data active means inhibition above about 50%, passing the limit was not always enough; inconclusive means no clear call, values can overlap the other calls; inactive means below about 31%
Large screens that a line does not name were inactive.

CCCCCCn1c(N(CC)CC)nc2c1c(=O)[nH]c(=O)n2C	Vif imaging 52
COCC(=O)N[C@H]1CC[C@@H](CC(=O)NCc2ccc(Cl)cc2)O[C@H]1CO	none (no result: SR-BI uptake up, SR-BI DiI inh, Vif imaging)
COc1ccc(CNC(=O)C[C@@H]2C[C@H]3c4cc(NC(=O)CN(C)C)ccc4O[C@H]3[C@H](CO)O2)cc1	none (no result: SR-BI uptake up, SR-BI DiI inh, Vif imaging)
C[C@@H]1CN([C@@H](C)CO)S(=O)(=O)c2ccc(C3=CCCCC3)cc2O[C@@H]1CN(C)C	none (no result: SR-BI uptake up, SR-BI DiI inh, Vif imaging)
C[C@@H]1CN([C@@H](C)CO)C(=O)CCCn2cc(nn2)CO[C@@H]1CN(C)C(=O)OCc1ccccc1	none (no result: SR-BI uptake up, SR-BI DiI inh, Vif imaging)
CCCNC(=O)c1onc(CSc2ccc(Cl)cc2)c1C(=O)NCCC(C)C	C2C12 statin 75.2
O=C(Nc1ccccc1)N[C@H]1CC[C@H](CCNS(=O)(=O)c2cccc(F)c2)O[C@H]1CO	none (no result: SR-BI uptake up, SR-BI DiI inh, Vif imaging)
Cc1cc(C)n(-c2ccc(C(=O)Nc3ccccc3N3CCOCC3)cc2)n1	SR-BI DiI inh 80
COc1cc(OC)nc(Oc2ccccc2C(=O)Oc2cccc(C)c2)n1	Vif imaging 74
COc1ccc2[nH]cc(C(=O)CNc3nc(C)cs3)c2c1	C2C12 statin 125
CCOC(=O)c1ccc(N/C=C\C(=O)c2cccc(OC)c2)cc1	none (no result: C2C12 statin)
COc1cccc(OC)c1C(=O)Nc1ccc2c(c1)N(S(=O)(=O)c1cccs1)CCC2	SR-BI DiI inh 77
COc1ccc(C2CC(c3ccccc3)=NN2c2ccc(S(N)(=O)=O)cc2)cc1OC (configuration not stated)	none (no result: C2C12 statin)
CCCN(CCC)c1ccc(/C=C/c2ccc3cc(OCC)ccc3n2)cc1	SR-BI DiI inh 71
COc1cc(-c2noc(C)c2/C=C/c2ccc(OC(C)=O)cc2)cc(OC)c1OC	SR-BI DiI inh 75
Cn1c(=O)c2c(nc(N3CCCCCC3)n2Cc2cccc3ccccc23)n(C)c1=O	none
COCCNCC(=O)NC12CC3CC(CC(C3)C1)C2	C2C12 statin 117
Cc1cccc(C(=O)N2CCc3cc(-c4nc(NC(=O)CN5CCCC5)sc4C)ccc32)c1	none (no result: SR-BI uptake up, SR-BI DiI inh)
CCOC(=O)C1C(c2cc(OC)c(O)c(OC)c2)NC(=S)NC1(O)C(F)(F)F (configuration not stated)	none (no result: SR-BI uptake up, SR-BI DiI inh)
O=C(N[C@@H]1CC[C@@H](CC(=O)N2CCOCC2)O[C@H]1CO)c1ccccn1	none (no result: SR-BI uptake up, SR-BI DiI inh, Vif imaging)
CN1CCN(CC(=O)N2CCn3c4c(c5cc(C6CCCCC6)ccc53)CCCC42)CC1 (configuration not stated)	Vif imaging 98 (no result: C2C12 statin)
COc1cc(/C=C2\CCCc3c2nc2ccccc2c3C(=O)O)cc(OC)c1O	SR-BI uptake up 231 (no result: C2C12 statin)
C[C@H]1CN([C@@H](C)CO)C(=O)c2cccc(NC(=O)Nc3ccccc3)c2O[C@H]1CN(C)C(=O)Nc1ccc(C(F)(F)F)cc1	none (no result: SR-BI uptake up, SR-BI DiI inh, Vif imaging)
CCN1C(=O)/C(=C2\C=Cc3ccccc3N2CC)SC1=S	SR-BI DiI inh 73.7
CCCN1C[C@H](C)[C@@H](OC)CN(C)C(=O)c2cc(NC(=O)NC3CCCCC3)ccc2OC[C@@H]1C	none (no result: SR-BI uptake up, SR-BI DiI inh, Vif imaging)
COCc1cc(N2CCOCC2)nc(-c2ccccc2)n1	none
CCCCC(c1nnnn1CC1CCCO1)N1CCN(c2ccccc2)CC1 (configuration not stated)	none (no result: C2C12 statin)
Cc1ccc(CNc2ccc3c(c2)OCO3)cc1	Vif imaging 62.5
O=C(O)c1ccc(N/N=C/C=C/c2ccccc2[N+](=O)[O-])cc1	Vif imaging 54
COc1ccccc1C(=O)Nc1nc2cc3c(cc2s1)OCCO3	none
COc1ccc(-c2cc(C(F)(F)F)nc(SCCC(=O)N3CCCC3)n2)cc1	none
O=C(NCC[C@H]1CC[C@H](NS(=O)(=O)c2cccc(F)c2)[C@H](CO)O1)C1CC1	none (no result: SR-BI uptake up, SR-BI DiI inh, Vif imaging)
O=C(NCc1ccccc1)c1cc(C2CCCN(S(=O)(=O)c3cccc4cccnc34)C2)on1 (configuration not stated)	none (no result: SR-BI uptake up, SR-BI DiI inh)
COc1ccc(Cl)cc1NC(=O)CN(C)Cc1cccs1	SR-BI DiI inh 71.6
Cc1cc(Oc2ccc(=O)n(C)n2)nc(Oc2ccc(=O)n(C)n2)n1	SR-BI uptake up 82
Cc1ccc(NS(=O)(=O)c2cc(NC(=O)c3cc4c(s3)CCCC4)ccc2C)c(C)c1	SR-BI DiI inh 83 (no result: C2C12 statin)
C[C@H]1CN([C@@H](C)CO)C(=O)c2cccc(NS(=O)(=O)c3cn(C)cn3)c2O[C@H]1CN(C)Cc1ccccc1	none (no result: SR-BI uptake up, SR-BI DiI inh, Vif imaging)
NC1=C(c2ccc([N+](=O)[O-])cc2)C(=O)CO1	none (no result: C2C12 statin)
CCn1c(CNc2ccc(F)cc2)nnc1SCC(=O)Nc1ccc(OC)cc1	C2C12 statin 119.0
Cc1noc(C)c1S(=O)(=O)Nc1ccc2c(c1)C(=O)N([C@H](C)CO)C[C@@H](C)[C@@H](CN(C)Cc1ccc(Oc3ccccc3)cc1)O2	none (no result: SR-BI uptake up, SR-BI DiI inh, Vif imaging)
O=C(CCS(=O)(=O)c1ccccc1)Nc1ccccc1-c1nc2ccccc2s1	SR-BI DiI inh 72 (no result: C2C12 statin)
COc1ccc(-c2ccc3c(c2)[C@H]2[C@H](CCN2S(=O)(=O)c2ccccc2F)[C@H](CO)N3C)cc1	none (no result: SR-BI uptake up, SR-BI DiI inh, Vif imaging)
COc1ccc(NC(=O)Nc2ccc3c(c2)[C@@H]2C[C@@H](CC(=O)NCC(F)(F)F)O[C@@H](CO)[C@@H]2O3)cc1	none (no result: SR-BI uptake up, SR-BI DiI inh, Vif imaging)
O=C(c1ccc(S(=O)(=O)N2CCCC2)cc1)N1CCCc2ccccc21	SR-BI DiI inh 77
COc1cc2c(cc1OC)-c1cc(NC3CCCC3)nc(=O)n1CC2	none
COCCOc1cc(-n2ccnc2SC)c(Cl)cc1Cl	C2C12 statin 92
COc1ccc(-n2nc3cc(C)c(N)c(Br)c3n2)cc1	C2C12 statin 129.0
C[C@@H]1CN([C@H](C)CO)C(=O)c2cc(-c3cccc(C#N)c3)cnc2O[C@H]1CN(C)C(=O)C1CCOCC1	none (no result: SR-BI uptake up, SR-BI DiI inh, Vif imaging)
O=C(c1ccc(S(=O)(=O)NCc2ccco2)cc1)N1CCN(c2ccc(F)cc2)CC1	none
O=C(NCC1CC1)[C@H]1[C@H](CO)[C@H]2Cn3c(cccc3=O)[C@H]2N1C(=O)Nc1ccccc1	none (no result: SR-BI uptake up, SR-BI DiI inh, Vif imaging)
N#Cc1sc2nc(N3CCCCC3)c3c(c2c1N)CCCC3	SR-BI DiI inh 74
C=CCOC(=O)C1=C(C)NC(=S)NC1/C=C/c1ccccc1 (configuration not stated)	SR-BI DiI inh 82
COc1ccc(C(=O)Nc2nc3cc4c(cc3s2)OCCO4)c(OC)c1	Vif imaging 78.5 (no result: C2C12 statin)
